Assay outcomes from PubChem.
CHOP UPR activ: activators of apoptotic arm of unfolded protein response (CHOP) | activation, % at 10 µM | CHO-CHOP luciferase reporter, UPR activation, luminescence; percent of tunicamycin response over DMSO baseline | 330,000 tested, 0.34% active;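 active = at 10 µM dose, activation of 40% or more, normalized to positive control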;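 also: 100% = tunicamycin at 10 µg/mL and 0% = DMSO alone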
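Assay system: CHO-CHOP cells, stable luciferase reporter of PERK-eIF2a-CHOP signalling / Buffer or medium: F12 plus 10% serum / Compound dosing: one dose, 10 µM in 0.5% DMSO / Times: 6 h compound treatment, 37 °C / Technique: luciferase luminescence / Read-out: % reporter activation, DMSO baseline versus tunicamycin full activation / Benchmarks: tunicamycin and DMSO controls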
UPR XBP1 act: activators of adaptive arm of unfolded protein response (XBP1). CHO-XBP1 luciferase reporter, IRE1-XBP1 UPR activation, luminescence; percent of tunicamycin response, DMSO as zero. AID 463104. 330,000 tested, 0.33% active. activation, % at 20 µM;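 active = versus positive control, 20 µM dose yields 30% or more activation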;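 also: 100% = tunicamycin at 10 µg/mL and 0% = DMSO only wells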
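Assay system: IRE1-XBP1 luciferase reporter CHO line. Input: 1000 cells/well. Buffer or medium: F12 with 10% serum. Doses: 20 µM, 1% DMSO. Times: overnight seeding at 37 °C, 6 h compound treatment at 37 °C. Technique: Steady-Glo luciferase glow luminescence, 10 min after reagent addition.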
CHOP inh: blocks CHOP induction under ER stress; inhibition, % at 10 µM; CHO-K1 CHOP-promoter luciferase, tunicamycin-induced, 15-18 h; 220,000 tested, 3.8% active;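 active = compounds that reduced the stress-induced luciferase reporter signal by more than about 70% of percent inhibition, limit read from the data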;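 also: 0% = tunicamycin plus vehicle and 100% = wells without tunicamycin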
697 NFkB inh: lowers PMA/ionomycin-induced NF-kB signal in 697 B cells. 697 B-cell NF-kB luciferase reporter, 16 h. inhibition, % at 4 µM. 330,000 tested, 0.33% active; in the data active = inhibition above about 35%
Jurkat NFkB inh: inhibitors of the PMA/ionomycin-induced NF-kB reporter in Jurkat cells | PMA/ionomycin-induced NF-kB luciferase reporter, luminescence | inhibition, % at 4 µM | 330,000 tested, 0.53% active | AID 435003; in the data active = inhibition above about 50%
Jurkat NFkB conf: inhibitors of the PMA/ionomycin-induced NF-kB reporter in Jurkat cells, retest; shares compounds with Jurkat NFkB inh; Jurkat NF-kB luciferase, 16 h; inhibition, % at 4 µM; 2,700 tested, 27% active; AID 435020;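 active = inhibition reaching about 45% at 4 µM in either replicate, limit read from the data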;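 also: plate controls were PMA/ionomycin stimulated DMSO wells for no effect and unstimulated DMSO wells for full effect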
* = called active by the depositor; . = no result shown. The entries come from a sample that favours hits as a whole.

SMILES	CHOP UPR activ	UPR XBP1 act	CHOP inh	697 NFkB inh	Jurkat NFkB inh	Jurkat NFkB conf
Cc1ccc2nc(NC(=O)c3ccc4c(c3)OCO4)sc2c1	5	3	93*	-230	-152	-135
CCN(C(=O)COC(=O)c1ccccc1Cc1ccccc1)C1CCS(=O)(=O)C1 (configuration not stated)	1	-1	.	3	-1	.
Cc1cccc(N2N=C(C(=O)O)CCC2=O)c1	-2	-2	.	-1	-19	.
O=C(CCN1C(=O)/C(=C/c2cccs2)SC1=S)NC1=NCCS1	.	.	9	.	.	.
Cc1cc(C2(c3ccc(O)c(C)c3)OC(=O)c3ccccc32)ccc1O	0	0	-5	-10	-8	.
COc1ccc(-n2ncc3c2CC(C)(C)CC3NC(=O)CCn2cncn2)cc1 (configuration not stated)	-2	-4	.	0	1	.
Cc1ccnc2c1ccc1c(C)ccnc12	19	6	.	-27	76*	75*
O=S(=O)(c1ccccc1)N1CCC(n2nnc3cc(F)ccc32)CC1	0	0	-11	6	-1	.
CS(=O)(=O)N1CCC(C(=O)NCc2ccc3c(c2)OCO3)CC1	-2	3	29	14	7	.
COc1ccc(-n2nnnc2-c2ccccc2)cc1	2	4	.	-77	53*	58*
CCCNC(=O)c1ccc(-c2nc3ccccc3s2)s1	-6	-10	11	-58	-161	-95
NCCCCCc1cn(CC(=O)NCCCCCCCCCCC(=O)N2CCNCC2)nn1	3	2	.	2	4	.
CCn1c(/C=C/Nc2ccccc2)[n+](CC)c2ccc(Cl)cc21	2	-2	-4	-27	58*	9
O=C(c1ccccc1)n1ccc(-c2cnc(-c3ccccc3)s2)n1	4	-5	47	-193	-180	-73
CCCCOc1ccc(Br)cc1/C(C)=N/NC1=NCCN1	2	11	.	-42	76*	53*
COCc1cc([C@@H]2C[C@H]3CN(c4ccccc4)C(=O)[C@]34CCCN24)ccc1OC	1	0	53	5	3	.
COc1ccc(C(=O)OC(C)C(=O)NC2CCCc3ccccc32)cc1OC (configuration not stated)	0	1	.	4	11	.
COc1ccccc1NC(=O)C(C)Sc1nc(-c2ccccc2)cn1N (configuration not stated)	-1	-3	.	2	-1	.
COCCn1c(C)cc(C2=NNC(=Nc3ccccc3F)SC2)c1C	-5	-6	70*	-27	69*	88*
COc1ccccc1N1CCN(C(=O)c2oc3ccc(Br)cc3c2C)CC1	-1	0	41	-25	66*	6
COc1cc(/C=C(\C#N)C(=O)Nc2cccc(C(=O)O)c2)ccc1OCc1ccc(Cl)cc1	6	4	.	-5	-229	-130
O=C1C=C(c2ccc3ncccc3c2)C[C@@H](c2ccc3c(c2)OCO3)C1	1	2	.	-58	70*	50*
CC(NCc1ccc(-c2ccccc2)cc1)C(O)c1ccccc1 (configuration not stated)	2	2	30	-16	55*	13
O=C(Nc1ccc2c(c1)OCO2)c1ccc2c(c1)OCO2	-1	-2	35	-152	-136	.
CCOc1ccc(C(C)=O)cc1COc1cccnc1[N+](=O)[O-]	0	-7	.	-11	54*	19
SMILES	CHOP UPR activ	UPR XBP1 act	CHOP inh	697 NFkB inh	Jurkat NFkB inh	Jurkat NFkB conf
COC(=O)c1c(NC(=O)c2ccc(N(C)S(=O)(=O)c3ccc(C)cc3)cc2)sc2c1CCCC2	0	0	-1	-19	-31	.
Oc1ccc(Nc2nc3ccccc3nc2Nc2ccc(O)cc2)cc1	2	-3	46	-127	84*	54*
CCCCCC(=O)N[C@@H](c1ccccc1)[C@@H](O)C(=O)O[C@H]1C[C@@]2(O)[C@@H](OC(=O)c3ccccc3)C3[C@](C)(C(=O)[C@H](OC(C)=O)C(=C1C)C2(C)C)[C@@H](O)C[C@H]1OC[C@@]31OC(C)=O (some centres not stated)	1	3	.	-7	72*	56*
O=S(=O)(c1ccc2c(c1)OCCO2)N1CCN(c2ncnc3sccc23)CC1	3	1	63	4	52*	54*
COc1ccc(/C=N\NC(=O)c2c(C)nc3ccc(Br)cn23)cc1	-1	10	-46	10	44	.
Cc1nccn1-c1ccc(C=O)cc1	1	4	5	13	5	.
CCC1CCCCN1C(=O)COc1ccc(S(=O)(=O)N2CCOCC2)cc1Cl (configuration not stated)	-2	0	.	34	-6	.
c1ccc(-c2csc3ncnc(NCc4ccccn4)c23)cc1	-1	5	42	-58	8	.
Cc1cc2cc(C(c3nnnn3CC3CCCO3)N3CCCc4ccccc43)c(=O)[nH]c2cc1C (configuration not stated)	.	.	41	.	.	.
CCOc1cccc(C(=O)Nc2cccc(-c3nnc(-c4ccccc4)o3)c2)c1	7	-1	46	-26	12	.
O=C1/C(=C/c2ccccn2)COc2ccccc21	1	4	-48	0	-15	.
CCOC(=O)c1ccc(Nc2nc(N)c3cc(OC)c(OC)cc3n2)cc1	22	15	.	30	74*	90*
COC(=O)c1c(NC(=O)Cc2cccs2)sc2c1CCC(C)C2 (configuration not stated)	5	25	-4	-58	-52	.
COc1ccc(-c2cc(-c3ccccc3)n[nH]2)c(O)c1	6	1	-39	-124	-121	.
Cc1cc(C)n(-c2ccc(NC(=O)C3CCCCN3C(=O)c3cc(C)oc3C)cc2)n1 (configuration not stated)	1	-2	.	0	-11	.
O=C(CSc1nnc(CNc2ccccc2)o1)N1CCc2ccccc21	-1	0	51	-1	4	.
CC1=Nc2cc(C(=O)NCc3ccco3)ccc2Sc2ccc(C)cc21	0	13	-20	7	51*	18
CCOC(=O)c1sc(N)c(C(=O)Nc2ccccc2OC)c1C	2	2	43	-29	71*	18
O=C(NCC(c1ccco1)N1CCc2ccccc21)C(=O)Nc1ccc(F)cc1F (configuration not stated)	0	1	.	-23	60*	16
Cc1nc2ccc(NC(=O)c3ccc(Cl)s3)cc2s1	8	1	4	-191	-174	-79
NC(=O)CC(NC(=O)Cc1ccc(Cl)cc1)c1ccc(NCC2CC2)c([N+](=O)[O-])c1 (configuration not stated)	-1	0	2	11	31	.
CCNC(=S)N/N=C/c1c(C)nn(-c2cccc(Cl)c2)c1Cl	1	2	51	11	-1	.
